From article PMC11897353 (Scientific Reports, 2025)
“Also recorded” adds a separate entry of the source.

Key:
[1] = molecular target: receptor 5-HT6; details: reported for the endogenous ligand; cited from earlier work
[2] = tested on: mTOR pathway; assay: mTOR pathway protein phosphorylation by Western blot; type: cell-based, human; details: SH-SY5Y, 24 h, vs control; Rapamycin 100 nM
In short: (§1)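 Test compound was diluted in medium from a 5 mM DMSO stock and applied to SH-SY5Y cells for 24 h, after 24 h growth and a PBS wash. Controls were untreated medium and rapamycin. Cells were lysed in RIPA with protease/phosphatase inhibitors and protein measured by BCA. Equal protein was run on 6%/12% SDS-PAGE, then PVDF, 3% BSA block, primary overnight 4 °C, ECL. Densitometry; n≥3, mean ± SEM, one-way ANOVA with Tukey.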

[3] = tested on: LC3 and p62; assay: Common autophagy pathway protein levels; type: cell-based, human; details: SH-SY5Y, 24 h, vs control; Rapamycin 100 nM
In short: as §1

[4] = Preliminary zebrafish larvae viability assay; details: in vivo, other: larvae exposed to the compound at 2–50 µM
[5] = tested on: 5-HT6R; assay: 5-HT6R protein levels by Western blot; type: cell-based, human; details: SH-SY5Y, 24 h, densitometry vs control; Rapamycin 100 nM
In short: as §1

[6] = tested on: SH-SY5Y cells; assay: Autophagy induction by LC3 immunofluorescence; type: cell-based, human; details: for number of autophagosomes per cell / percentage of cells with autophagosomes (LC3-positive punctate pattern): SH-SY5Y, 25 µM, 24 h, vs control; for capacity to induce autophagy: neuroblastoma SH-SY5Y cell line
In short: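 SH-SY5Y cells were grown on coverslips at 20–40% confluence for 24 h, then given test compound at 25 µM for 24 h. Fixation used 4% paraformaldehyde plus DAPI for 20 min. Cells were permeabilized with 0.1% Triton, blocked in 3% BSA, and stained with anti-LC3A/B (1:400, overnight 4 °C) then Alexa 488 secondary. Images at 20x. Cells with LC3 puncta were counted against DAPI nuclei, and puncta per cell by 3D object counting.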

[7] = MTT cell viability assay; type: cell-based, human; details: human, SH-SY5Y neuroblastoma cells
In short: (§2)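 SH-SY5Y cells were seeded at 5 × 10³ per well, grown 24 h, then given test compound at 5, 10 or 25 µM for 24 h, in triplicate. A solvent control was included, and 10% SDS added 1 h before the end served as the death control. MTT at 0.5 mg/mL ran 4 h at 37 °C, followed by overnight solubilization in 10% SDS/0.1 M HCl and A570. Results are % MTT reduction versus the negative control (100%); 3 experiments, one-way ANOVA.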

[8] = tested on: SH-SY5Y cells; assay: MTT cell viability assay; type: cell-based, human; details: SH-SY5Y, 5 µM, 10 µM and 25 µM, 24 h, MTT
In short: as §2

[9] = molecular target: human 5-HT6 receptors (Homo sapiens, UniProt P50406); assay: biochemical; type: binding
Sequence of human 5-HT6 receptors (P50406 whole entry): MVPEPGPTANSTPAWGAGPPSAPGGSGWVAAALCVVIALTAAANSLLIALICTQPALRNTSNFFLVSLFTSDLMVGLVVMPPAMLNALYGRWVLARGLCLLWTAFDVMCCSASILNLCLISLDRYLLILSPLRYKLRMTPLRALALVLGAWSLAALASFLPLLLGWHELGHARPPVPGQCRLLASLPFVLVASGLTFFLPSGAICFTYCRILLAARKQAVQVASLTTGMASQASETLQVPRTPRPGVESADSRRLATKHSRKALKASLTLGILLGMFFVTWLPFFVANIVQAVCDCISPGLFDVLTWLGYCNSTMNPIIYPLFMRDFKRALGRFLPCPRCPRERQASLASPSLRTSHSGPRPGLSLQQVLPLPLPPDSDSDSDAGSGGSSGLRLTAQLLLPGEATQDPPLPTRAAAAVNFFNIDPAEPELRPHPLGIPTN

Structure (SMILES): COc1ccccc1N1CCN(CC(O)c2cn(S(=O)(=O)c3cccc4ccccc34)c3ccccc23)CC1 (stereo not shown) [PUC-10, 2-(4-(2-methoxyphenyl)piperazin-1-yl)-1-(1-(naphthalen-1-ylsulfonyl)-1 H-indol-3-yl)ethan-1-ol]
- phosphorylated levels of BECN1 (Ser30) [2]: significantly increased
- phosphorylated levels of ULK1 (Ser757) [2]: significantly decreases
- phosphorylated levels of mTOR (Ser2448) [2]: significantly decreases
- LC3-II/LC3-I ratio [3]: significant increase
- p62 levels [3]: significantly decreased
- total LC3-II levels [3]: significantly increased
- viability at 48 h [4]: ~85%
- expression levels of 5-HT6R [5]: increases significantly; also recorded: significantly increased
- number of autophagosomes per cell [6]: significant increase
- percentage of cells with autophagosomes (LC3-positive punctate pattern) [6]: significantly higher percentage
- capacity to induce autophagy [6]: high capacity to induce autophagy
- viability at 24 h, 25 µM [7]: > 90%
- cytotoxicity / cellular viability (in words) [8]: do not induce cytotoxicity; also recorded: do not cause toxicity

Structure (SMILES): CO[C@H]1C[C@@H]2CC[C@@H](C)[C@@](O)(O2)C(=O)C(=O)N2CCCC[C@H]2C(=O)O[C@H]([C@H](C)C[C@@H]2CC[C@@H](O)[C@H](OC)C2)CC(=O)[C@H](C)/C=C(\C)[C@@H](O)[C@@H](OC)C(=O)[C@H](C)C[C@H](C)/C=C/C=C/C=C/1C [Rapamycin, reference compound]
- phosphorylated levels of BECN1 (Ser30) [2]: significantly increased
- phosphorylated levels of ULK1 (Ser757) [2]: significantly decreases
- phosphorylated levels of mTOR (Ser2448) [2]: significantly decreases
- LC3-II/LC3-I ratio [3]: significant increase
- p62 levels [3]: significantly decreased
- total LC3-II levels [3]: significantly increased
- expression levels of 5-HT6R [5]: did not modify the expression levels; also recorded: did not produce significant changes

Structure (SMILES): COc1ccccc1N1CCN(CC(O)c2nn(S(=O)(=O)c3cccc4ccccc34)c3ccccc23)CC1 (stereo not shown) [PUC-55, 2-(4-(2-methoxyphenyl)piperazin-1-yl)-1-(1-(naphthalen-1-ylsulfonyl)-1H-indazol-3-yl)ethan-1-ol]
- IC50 [9]: 39 nM
- Ki [9]: 37.5 nM
- phosphorylated levels of BECN1 (Ser30) [2]: significantly increased
- phosphorylated levels of ULK1 (Ser757) [2]: significantly decreases
- phosphorylated levels of mTOR (Ser2448) [2]: significantly decreases
- LC3-II/LC3-I ratio [3]: significant increase
- p62 levels [3]: significantly decreased
- total LC3-II levels [3]: significantly increased
- expression levels of 5-HT6R [5]: increases significantly; also recorded: significantly increased
- number of autophagosomes per cell [6]: significant increase
- percentage of cells with autophagosomes (LC3-positive punctate pattern) [6]: significantly higher percentage
- capacity to induce autophagy [6]: potent autophagy-inducing activity
- cytotoxicity / cellular viability (in words) [8]: high cellular viability; also recorded: do not induce cytotoxicity; also recorded: do not cause toxicity
